Data: ChEMBL document CHEMBL5712902, “Enhanced Anti-lymphoma Activity of CAR19-iNKT Cells Underpinned by Dual CD19 and CD1d Targeting” (Cancer Cell, 2018)
Activity calls are given as the source filed them. No cut-off for these calls is given here.

How the values were obtained:
[1] = system: U-266; assay: Upregulation of CD1D mRNA expression in human U-266 cells at 10^-6 M upto 96 hrs by RT-PCR analysis; assay type: functional, cell-based; settings: dose 1.0 10^-6M
How it was run: (§1)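 U266 cells were harvested in exponential growth and treated with 10^-6 M ATRA, 10^-6 M GSK343, or both, each diluted from a 1 mM 1000x PBS stock. Vehicle control was 0.01% DMSO. Incubation ran up to 96 hr, then CD1D mRNA was read by RT-PCR or CD1d protein by flow cytometry at set time points.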

[2] = system: U-266; assay: Upregulation of CD1D protein expression in human U-266 cells at 10^-6 M upto 96 hrs by flow cytometric analysis; assay type: functional, cell-based; settings: dose 1.0 10^-6M; how it was run: as §1
[3] = system: CLL cell; assay: Upregulation of CD1D mRNA expression in human CLL cells at 10^-6 M upto 96 hrs by RT-PCR analysis; assay type: functional, cell-based; settings: dose 1.0 10^-6M
How it was run: (§2)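 Primary CLL cells were treated with 10^-6 M ATRA, freshly prepared in DMSO, protected from light and diluted to a 1 mM 1000x stock in PBS. Vehicle control was 0.01% DMSO. Cells were incubated for up to 96 hr, then CD1d was read by RT-PCR for mRNA or flow cytometry for surface protein at set time points.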

[4] = system: CLL cell; assay: Upregulation of CD1D protein expression in human CLL cells at 10^-6 M upto 96 hrs by flow cytometric analysis; assay type: functional, cell-based; settings: dose 1.0 10^-6M; how it was run: as §2
[5] = Cytotoxicity against human CLL cells assessed as reduction in cell viability at 10^-6 M after 48 to 96 hrs by tryphan blue assay; assay type: toxicity, cell-based; settings: 1 µM, time 48-96 hrs, dose 1 10^-6M
[6] = system: U-266; assay: Upregulation of CD1D mRNA expression in human U-266 cells at 10^-6 M upto 96 hrs in presence of GSK343 by RT-PCR analysis; assay type: functional, cell-based; settings: dose 1.0 10^-6M; how it was run: as §1
[7] = system: U-266; assay: Upregulation of CD1D protein expression in human U-266 cells at 10^-6 M upto 96 hrs in presence of GSK343 by flow cytometric analysis; assay type: functional, cell-based; settings: dose 1.0 10^-6M; how it was run: as §1

Structure (SMILES) | Activity [1] | Activity [2] | Activity [3] | Activity [4] | Activity [5] | Activity [6] | Activity [7]
CCCc1cc(C)[nH]c(=O)c1CNC(=O)c1cc(-c2ccnc(N3CCN(C)CC3)c2)cc2c1cnn2C(C)C | inactive | inactive | – | – | – | – | –
CC1=C(/C=C/C(C)=C/C=C/C(C)=C/C(=O)O)C(C)(C)CCC1 [TRETINOIN] | – | – | Active | Active | Non-Toxic | Active | Active
